Active and inactive are the calls of the source. The rule behind the calls is not given here.
What was measured:
[1] = test system: Human immunodeficiency virus 2; assay: Antiviral activity against Human immunodeficiency virus 2 ROD infected in human CEM cells assessed as reduction of virus-induced giant cell formation at 250 uM after 4 to 5 days; format: functional, organism-based; conditions: CCRF-CEM
How it was run: (§1)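 CEM cells at 3 × 10^5 cells/mL were infected with HIV at 100 CCID50 per mL in the presence of compound dilutions. They were held 4–5 days at 37 °C in humidified CO2. Syncytium (giant cell) formation was scored microscopically, and EC50 was taken as the concentration inhibiting giant cell formation by 50%.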

Human alphaherpesvirus 2 = assay: Antiviral activity against Herpes simplex virus 2 G infected in human HEL cells assessed as reduction of virus-induced cytopathogenicity at 250 uM; format: functional, organism-based; conditions: strain G
How it was run: (§2)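 Confluent monolayers (HEL fibroblasts, Vero, or HeLa cells as listed) were infected with 100 CCID50 of virus in the presence of varying compound concentrations. Virus-induced cytopathicity or plaque formation was scored once cytopathicity was complete in untreated infected controls. EC50 was taken as the concentration reducing cytopathogenicity or plaque formation by 50%.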

Vero = assay: Cytotoxicity against african green monkey Vero cells assessed as alteration of cell morphology up to 100 uM by microscopic analysis; format: cell-based; conditions: chlorocebus sabaeus
How it was run: (§3)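 Uninfected host-cell cultures were exposed to compound and examined by microscopy. Cytotoxicity was expressed as the minimum cytotoxic concentration (MCC) causing a microscopically detectable alteration of normal cell morphology.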

Human alphaherpesvirus 1 [2] = assay: Antiviral activity against Herpes simplex virus 1 KOS infected in human HEL cells assessed as reduction of virus-induced cytopathogenicity at 250 uM; format: functional, organism-based; how it was run: as §2
MDCK = assay: Cytotoxicity against dog MDCK cells assessed as alteration of cell morphology up to 100 uM by microscopic analysis; format: cell-based, Canis lupus familiaris; how it was run: as §3
[3] = test system: Mammalian orthoreovirus 1; assay: Antiviral activity against Reovirus 1 infected in african green monkey Vero cells assessed as reduction of virus-induced cytopathogenicity at 250 uM; format: functional, organism-based; how it was run: as §2
Human alphaherpesvirus 1 [4] = assay: Antiviral activity against thymidine kinase-deficient, ACV-resistant Herpes simplex virus 1 KOS infected in human HEL cells assessed as reduction of virus-induced cytopathogenicity at 250 uM; format: functional, organism-based
How it was run: (§4)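 Confluent cell monolayers were infected with 100 CCID50 of virus while exposed to varying compound concentrations. Cytopathicity was scored once it was complete in untreated infected controls. EC50 was taken as the concentration that reduced virus-induced cytopathogenicity by 50%.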

[5] = test system: Vesicular stomatitis virus; assay: Antiviral activity against Vesicular stomatitis virus infected in human HeLa cells assessed as reduction of virus-induced cytopathogenicity at 250 uM; format: functional, organism-based; how it was run: as §4
[6] = Cytotoxicity against cat CRFK cells assessed as alteration of cell morphology up to 100 uM by microscopic analysis; format: cell-based, Felis catus; how it was run: as §3
Influenza A virus [7] = assay: Antiviral activity against Influenza A virus H3N2 infected in dog MDCK cells assessed as reduction of virus-induced cytopathogenicity at 250 uM; format: functional, organism-based; how it was run: as §4
Feline coronavirus = assay: Antiviral activity against Feline coronavirus infected in cat CRFK cells assessed as reduction of virus-induced cytopathogenicity at 250 uM; format: functional, organism-based
Punta Toro virus = assay: Antiviral activity against Punta Toro virus infected in african green monkey Vero cells assessed as reduction of virus-induced cytopathogenicity at 250 uM; format: functional, organism-based; how it was run: as §2
[8] = test system: Respiratory syncytial virus; assay: Antiviral activity against Respiratory syncytial virus long infected in human HeLa cells assessed as reduction of virus-induced cytopathogenicity at 250 uM; format: functional, organism-based; how it was run: as §2
[9] = test system: Vesicular stomatitis virus; assay: Antiviral activity against Vesicular stomatitis virus infected in human HEL cells assessed as reduction of virus-induced cytopathogenicity at 250 uM; format: functional, organism-based; how it was run: as §4
Coxsackievirus B4 = assay: Antiviral activity against Coxsackievirus B4 infected in african green monkey Vero cells assessed as reduction of virus-induced cytopathogenicity at 250 uM; format: functional, organism-based; how it was run: as §2
Human respirovirus 3 = assay: Antiviral activity against Parainfluenza virus 3 infected in african green monkey Vero cells assessed as reduction of virus-induced cytopathogenicity at 250 uM; format: functional, organism-based; how it was run: as §2
Influenza B virus = assay: Antiviral activity against Influenza B virus infected in dog MDCK cells assessed as reduction of virus-induced cytopathogenicity at 250 uM; format: functional, organism-based; how it was run: as §4
Sindbis virus = assay: Antiviral activity against Sindbis virus infected in african green monkey Vero cells assessed as reduction of virus-induced cytopathogenicity at 250 uM; format: functional, organism-based; how it was run: as §2
Influenza A virus [10] = assay: Antiviral activity against Influenza A virus H1N1 infected in dog MDCK cells assessed as reduction of virus-induced cytopathogenicity at 250 uM; format: functional, organism-based; how it was run: as §4
HeLa = assay: Cytotoxicity against human HeLa cells assessed as alteration of cell morphology up to 100 uM by microscopic analysis; format: cell-based; how it was run: as §3
Felid alphaherpesvirus 1 = assay: Antiviral activity against Feline herpes virus infected in cat CRFK cells assessed as reduction of virus-induced cytopathogenicity at 250 uM; format: functional, organism-based
[11] = test system: Human immunodeficiency virus 1; assay: Antiviral activity against Human immunodeficiency virus 1 3B infected in human CEM cells assessed as reduction of virus-induced giant cell formation at 250 uM after 4 to 5 days; format: functional, organism-based; conditions: CCRF-CEM; how it was run: as §1
HEL = assay: Cytotoxicity against human HEL cells assessed as alteration of cell morphology up to 100 uM by microscopic analysis; format: cell-based; how it was run: as §3

CCOP(=O)(OCC)[C@@H]1C[C@H](C(=O)Nc2cccc(Cl)c2)ON1C (mixture of isomers)
inhibition [1]: inactive | inhibition (Human alphaherpesvirus 2): inactive | Activity (Vero): Non-toxic | inhibition (Human alphaherpesvirus 1 [2]): inactive | Activity (MDCK): Non-toxic | inhibition [3]: inactive | inhibition (Human alphaherpesvirus 1 [4]): inactive | inhibition [5]: inactive | Activity [6]: Non-toxic | inhibition (Influenza A virus [7]): inactive | inhibition (Feline coronavirus): inactive | inhibition (Punta Toro virus): inactive | inhibition [8]: inactive | inhibition [9]: inactive | inhibition (Coxsackievirus B4): inactive | inhibition (Human respirovirus 3): inactive | inhibition (Influenza B virus): inactive | inhibition (Sindbis virus): inactive | inhibition (Influenza A virus [10]): inactive | Activity (HeLa): Non-toxic | inhibition (Felid alphaherpesvirus 1): inactive | inhibition [11]: inactive | Activity (HEL): Non-toxic

CCOP(=O)(OCC)[C@@H]1C[C@H](C(=O)Nc2ccc(Br)cc2)ON1C (mixture of isomers)
inhibition [1]: inactive | inhibition (Human alphaherpesvirus 2): inactive | Activity (Vero): Non-toxic | inhibition (Human alphaherpesvirus 1 [2]): inactive | Activity (MDCK): Non-toxic | inhibition [3]: inactive | inhibition (Human alphaherpesvirus 1 [4]): inactive | inhibition [5]: inactive | Activity [6]: Non-toxic | inhibition (Influenza A virus [7]): inactive | inhibition (Feline coronavirus): inactive | inhibition (Punta Toro virus): inactive | inhibition [8]: inactive | inhibition [9]: inactive | inhibition (Coxsackievirus B4): inactive | inhibition (Human respirovirus 3): inactive | inhibition (Influenza B virus): inactive | inhibition (Sindbis virus): inactive | inhibition (Influenza A virus [10]): inactive | Activity (HeLa): Non-toxic | inhibition (Felid alphaherpesvirus 1): inactive | inhibition [11]: inactive | Activity (HEL): Non-toxic

CCOP(=O)(OCC)[C@H]1C[C@H](C(=O)Nc2cccc(Cl)c2)ON1C (mixture of isomers)
inhibition [1]: inactive | inhibition (Human alphaherpesvirus 2): inactive | Activity (Vero): Non-toxic | inhibition (Human alphaherpesvirus 1 [2]): inactive | Activity (MDCK): Non-toxic | inhibition [3]: inactive | inhibition (Human alphaherpesvirus 1 [4]): inactive | inhibition [5]: inactive | Activity [6]: Non-toxic | inhibition (Influenza A virus [7]): inactive | inhibition (Feline coronavirus): inactive | inhibition (Punta Toro virus): inactive | inhibition [8]: inactive | inhibition [9]: inactive | inhibition (Coxsackievirus B4): inactive | inhibition (Human respirovirus 3): inactive | inhibition (Influenza B virus): inactive | inhibition (Sindbis virus): inactive | inhibition (Influenza A virus [10]): inactive | Activity (HeLa): Non-toxic | inhibition (Felid alphaherpesvirus 1): inactive | inhibition [11]: inactive | Activity (HEL): Non-toxic

CCOP(=O)(OCC)[C@H]1C[C@H](C(=O)Nc2cccc([N+](=O)[O-])c2)ON1C (mixture of isomers)
inhibition [1]: inactive | inhibition (Human alphaherpesvirus 2): inactive | Activity (Vero): Non-toxic | inhibition (Human alphaherpesvirus 1 [2]): inactive | Activity (MDCK): Non-toxic | inhibition [3]: inactive | inhibition (Human alphaherpesvirus 1 [4]): inactive | inhibition [5]: inactive | Activity [6]: Non-toxic | inhibition (Influenza A virus [7]): inactive | inhibition (Feline coronavirus): inactive | inhibition (Punta Toro virus): inactive | inhibition [8]: inactive | inhibition [9]: inactive | inhibition (Coxsackievirus B4): inactive | inhibition (Human respirovirus 3): inactive | inhibition (Influenza B virus): inactive | inhibition (Sindbis virus): inactive | inhibition (Influenza A virus [10]): inactive | Activity (HeLa): Non-toxic | inhibition (Felid alphaherpesvirus 1): inactive | inhibition [11]: inactive | Activity (HEL): Non-toxic

CCOP(=O)(OCC)[C@@H]1C[C@H](C(=O)Nc2cccc([N+](=O)[O-])c2)ON1C (mixture of isomers)
inhibition [1]: inactive | inhibition (Human alphaherpesvirus 2): inactive | Activity (Vero): Non-toxic | inhibition (Human alphaherpesvirus 1 [2]): inactive | Activity (MDCK): Non-toxic | inhibition [3]: inactive | inhibition (Human alphaherpesvirus 1 [4]): inactive | inhibition [5]: inactive | Activity [6]: Non-toxic | inhibition (Influenza A virus [7]): inactive | inhibition (Feline coronavirus): inactive | inhibition (Punta Toro virus): inactive | inhibition [8]: inactive | inhibition [9]: inactive | inhibition (Coxsackievirus B4): inactive | inhibition (Human respirovirus 3): inactive | inhibition (Influenza B virus): inactive | inhibition (Sindbis virus): inactive | inhibition (Influenza A virus [10]): inactive | Activity (HeLa): Non-toxic | inhibition (Felid alphaherpesvirus 1): inactive | inhibition [11]: inactive | Activity (HEL): Non-toxic

CCOP(=O)(OCC)[C@H]1C[C@H](C(=O)Nc2ccc([N+](=O)[O-])cc2)ON1C (mixture of isomers)
inhibition [1]: inactive | inhibition (Human alphaherpesvirus 2): inactive | Activity (Vero): Non-toxic | inhibition (Human alphaherpesvirus 1 [2]): inactive | Activity (MDCK): Non-toxic | inhibition [3]: inactive | inhibition (Human alphaherpesvirus 1 [4]): inactive | inhibition [5]: inactive | Activity [6]: Non-toxic | inhibition (Influenza A virus [7]): inactive | inhibition (Feline coronavirus): inactive | inhibition (Punta Toro virus): inactive | inhibition [8]: inactive | inhibition [9]: inactive | inhibition (Coxsackievirus B4): inactive | inhibition (Human respirovirus 3): inactive | inhibition (Influenza B virus): inactive | inhibition (Sindbis virus): inactive | inhibition (Influenza A virus [10]): inactive | Activity (HeLa): Non-toxic | inhibition (Felid alphaherpesvirus 1): inactive | inhibition [11]: inactive | Activity (HEL): Non-toxic

CCOP(=O)(OCC)[C@@H]1C[C@H](C(=O)Nc2ccc(C#N)cc2)ON1C (mixture of isomers)
inhibition [1]: inactive | inhibition (Human alphaherpesvirus 2): inactive | Activity (Vero): Non-toxic | inhibition (Human alphaherpesvirus 1 [2]): inactive | Activity (MDCK): Non-toxic | inhibition [3]: inactive | inhibition (Human alphaherpesvirus 1 [4]): inactive | inhibition [5]: inactive | Activity [6]: Non-toxic | inhibition (Influenza A virus [7]): inactive | inhibition (Feline coronavirus): inactive | inhibition (Punta Toro virus): inactive | inhibition [8]: inactive | inhibition [9]: inactive | inhibition (Coxsackievirus B4): inactive | inhibition (Human respirovirus 3): inactive | inhibition (Influenza B virus): inactive | inhibition (Sindbis virus): inactive | inhibition (Influenza A virus [10]): inactive | Activity (HeLa): Non-toxic | inhibition (Felid alphaherpesvirus 1): inactive | inhibition [11]: inactive | Activity (HEL): Non-toxic

CCOP(=O)(OCC)[C@H]1C[C@H](C(=O)Nc2ccccc2C(C)=O)ON1C (mixture of isomers)
inhibition [1]: inactive | inhibition (Human alphaherpesvirus 2): inactive | Activity (Vero): Non-toxic | inhibition (Human alphaherpesvirus 1 [2]): inactive | Activity (MDCK): Non-toxic | inhibition [3]: inactive | inhibition (Human alphaherpesvirus 1 [4]): inactive | inhibition [5]: inactive | Activity [6]: Non-toxic | inhibition (Influenza A virus [7]): inactive | inhibition (Feline coronavirus): inactive | inhibition (Punta Toro virus): inactive | inhibition [8]: inactive | inhibition [9]: inactive | inhibition (Coxsackievirus B4): inactive | inhibition (Human respirovirus 3): inactive | inhibition (Influenza B virus): inactive | inhibition (Sindbis virus): inactive | inhibition (Influenza A virus [10]): inactive | Activity (HeLa): Non-toxic | inhibition (Felid alphaherpesvirus 1): inactive | inhibition [11]: inactive | Activity (HEL): Non-toxic

Source: ChEMBL document CHEMBL2331506, “Design, synthesis, antiviral and cytostatic evaluation of novel isoxazolidine nucleotide analogues with a carbamoyl linker” (Bioorg Med Chem, 2013)
